Results from PMC2774482 (Basic & Clinical Pharmacology & Toxicology, 2009).
Structures can show the parent of a compound that is named as a salt.

What was measured:
[1] = test system: Caco-2 cell monolayers; experiment: Bidirectional transepithelial transport across Caco-2 cell monolayers; format: in vitro ADME, human; details: for increase of the efflux (B–A): physiological pH 7.4/7.4
[2] = pKa / ionisation; format: physicochemical; details: at both pH 6.8 and 7.4
[3] = test system: Caco-2 cell monolayers; experiment: Paracellular transport of [^3H]-mannitol across Caco-2 monolayers; format: in vitro ADME, human; details: apical to basolateral (A-B), over 3 hr
In short: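 Caco-2 TC7 cells (passages 40–55) seeded at 65,000 cells/cm2 on 0.4 µm polycarbonate Transwell inserts and used 20–21 days post-seeding. [3H]-mannitol (0.5 µCi/ml) serves as the paracellular marker for tight-junction integrity. Apical-to-basolateral permeability is followed over 3 hr, with basolateral samples taken at several times and counted by liquid scintillation.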

[4] = Bidirectional transepithelial transport across Caco-2 cell monolayers; format: in vitro ADME, human; details: human, rhodamine 123 5 µM, pH 6.8/7.4, control (no inhibitor)
[5] = test system: P-gp; experiment: as above; format: in vitro ADME, human; details: human, Caco-2, pH 6.8, with cyclosporine A 10 µM, rhodamine 123 5 µM, pH 6.8/7.4, + cyclosporine A 10 µM
[6] = 1 µM, pH 6.8/7.4, + 10 µM Cyclosporine A
[7] = 1 µM, pH 7.4/7.4, + 4 µM GF120918
[8] = 1 µM, pH 7.4/7.4, + 10 µM Cyclosporine A
[9] = 1 µM, pH 7.4/7.4, no inhibitor, control of GF120918 experiment (Table 2)
[10] = 10 µM, pH 6.8/7.4, + 10 µM Cyclosporine A
[11] = 10 µM, pH 6.8/7.4, no inhibitor
[12] = 10 µM, pH 7.4/7.4, + 10 µM Cyclosporine A
[13] = 10 µM, pH 7.4/7.4, no inhibitor
[14] = 50 µM, pH 6.8/7.4, + 10 µM Cyclosporine A
[15] = 50 µM, pH 6.8/7.4, no inhibitor
[16] = 50 µM, pH 7.4/7.4, + 10 µM Cyclosporine A
[17] = 50 µM, pH 7.4/7.4, no inhibitor
[18] = 100 µM, pH 6.8/7.4, + 10 µM Cyclosporine A
[19] = 100 µM, pH 6.8/7.4, no inhibitor
[20] = 100 µM, pH 7.4/7.4, + 10 µM Cyclosporine A
[21] = 100 µM, pH 7.4/7.4, no inhibitor
[22] = in the presence of cyclosporine A

For `COc1cccc(C2(O)CCCCC2CN(C)C)c1` (single isomer, unassigned; (+)) [(+)-TMD, (+)-tramadol], the “Papp (A – B)” value [1, 6] was 15.6 ± 1.2 (cm/sec.) (10^−6), the “Papp (B – A)” value [1, 6] was 34.0 ± 0.7 (cm/sec.) (10^−6) and the “Papp (A – B)” value ([1]; 1 µM, pH 6.8/7.4, no inhibitor) was 14.1 ± 0.8 (cm/sec.) (10^−6). For the same molecule, the “Papp (B – A)” value ([1]; 1 µM, pH 6.8/7.4, no inhibitor) was 31.1 ± 0.8 (cm/sec.) (10^−6), the “Papp (A – B)” value [1, 7] was 45.8 ± 3.7 (cm/sec.) (10^−6) and the “Papp (B – A)” value [1, 7] was 60.6 ± 2.1 (cm/sec.) (10^−6). For the same molecule, the “Papp (A – B)” value [1, 8] was 26.2 ± 3.4 (cm/sec.) (10^−6), the “Papp (B – A)” value [1, 8] was 34.6 ± 0.8 (cm/sec.) (10^−6) and the “Papp (A – B)” value ([1]; 1 µM, pH 7.4/7.4, no inhibitor) was 28.1 ± 0.5 (cm/sec.) (10^−6). For the same molecule, the “Papp (B – A)” value ([1]; 1 µM, pH 7.4/7.4, no inhibitor) was 31.5 ± 1.3 (cm/sec.) (10^−6), the “Papp (A – B)” value [1, 9] was 42.6 ± 6.2 (cm/sec.) (10^−6) and the “Papp (B – A)” value [1, 9] was 52.3 ± 2.9 (cm/sec.) (10^−6). For the same molecule, the “Papp (A – B)” value [1, 10] was 9.6 ± 1.1 (cm/sec.) (10^−6), the “Papp (B – A)” value [1, 10] was 28.8 ± 0.6 (cm/sec.) (10^−6) and the “Papp (A – B)” value [1, 11] was 11.0 ± 0.7 (cm/sec.) (10^−6). For the same molecule, the “Papp (B – A)” value [1, 11] was 26.9 ± 0.5 (cm/sec.) (10^−6), the “Papp (A – B)” value [1, 12] was 30.2 ± 2.1 (cm/sec.) (10^−6) and the “Papp (B – A)” value [1, 12] was 39.4 ± 0.8 (cm/sec.) (10^−6). For the same molecule, the “Papp (A – B)” value [1, 13] was 33.5 ± 1.4 (cm/sec.) (10^−6), the “Papp (B – A)” value [1, 13] was 38.8 ± 1.6 (cm/sec.) (10^−6) and the “Papp (A – B)” value [1, 14] was 9.3 ± 0.6 (cm/sec.) (10^−6). For the same molecule, the “Papp (B – A)” value [1, 14] was 31.2 ± 0.7 (cm/sec.) (10^−6), the “Papp (A – B)” value [1, 15] was 10.3 ± 0.5 (cm/sec.) (10^−6) and the “Papp (B – A)” value [1, 15] was 25.6 ± 2.3 (cm/sec.) (10^−6). For the same molecule, the “Papp (A – B)” value [1, 16] was 49.9 ± 2.5 (cm/sec.) (10^−6), the “Papp (B – A)” value [1, 16] was 69.6 ± 0.7 (cm/sec.) (10^−6) and the “Papp (A – B)” value [1, 17] was 52.5 ± 1.1 (cm/sec.) (10^−6). For the same molecule, the “Papp (B – A)” value [1, 17] was 65.3 ± 1.0 (cm/sec.) (10^−6), the “Papp (A – B)” value [1, 18] was 21.7 ± 1.9 (cm/sec.) (10^−6) and the “Papp (B – A)” value [1, 18] was 61.7 ± 2.0 (cm/sec.) (10^−6). The “Papp (A – B)” value [1, 19] was 22.6 ± 1.9 (cm/sec.) (10^−6), the “Papp (B – A)” value [1, 19] was 60.9 ± 1.3 (cm/sec.) (10^−6) and the “Papp (A – B)” value [1, 20] was 39.1 ± 1.5 (cm/sec.) (10^−6). The “Papp (B – A)” value [1, 20] was 68.2 ± 0.9 (cm/sec.) (10^−6), the “Papp (A – B)” value [1, 21] was 41.7 ± 3.6 (cm/sec.) (10^−6) and the “Papp (B – A)” value [1, 21] was 66.9 ± 0.4 (cm/sec.) (10^−6). For the same molecule, the “increase of the efflux (B–A)” value ([1]; GF120918, 1 µM) was 17% and the “increase of the efflux (B–A)” value [1, 22] was “up to 10%”.

For `COc1cccc(C2(O)CCCCC2CN(C)C)c1` (single isomer, unassigned; (-)) [(−)-TMD, (−)-tramadol], the “Papp (A – B)” value [1, 6] was 18.7 ± 1.1 (cm/sec.) (10^−6), the “Papp (B – A)” value [1, 6] was 36.0 ± 0.3 (cm/sec.) (10^−6) and the “Papp (A – B)” value ([1]; 1 µM, pH 6.8/7.4, no inhibitor) was 16.7 ± 0.5 (cm/sec.) (10^−6). For the same molecule, the “Papp (B – A)” value ([1]; 1 µM, pH 6.8/7.4, no inhibitor) was 32.2 ± 0.5 (cm/sec.) (10^−6), the “Papp (A – B)” value [1, 7] was 44.8 ± 4.0 (cm/sec.) (10^−6) and the “Papp (B – A)” value [1, 7] was 61.3 ± 2.8 (cm/sec.) (10^−6). The “Papp (A – B)” value [1, 8] was 29.2 ± 1.1 (cm/sec.) (10^−6), the “Papp (B – A)” value [1, 8] was 34.2 ± 0.8 (cm/sec.) (10^−6) and the “Papp (A – B)” value ([1]; 1 µM, pH 7.4/7.4, no inhibitor) was 31.0 ± 1.9 (cm/sec.) (10^−6). For the same molecule, the “Papp (B – A)” value ([1]; 1 µM, pH 7.4/7.4, no inhibitor) was 30.8 ± 1.8 (cm/sec.) (10^−6), the “Papp (A – B)” value [1, 9] was 43.8 ± 5.8 (cm/sec.) (10^−6) and the “Papp (B – A)” value [1, 9] was 51.1 ± 1.9 (cm/sec.) (10^−6). For the same molecule, the “Papp (A – B)” value [1, 10] was 10.2 ± 1.0 (cm/sec.) (10^−6), the “Papp (B – A)” value [1, 10] was 28.9 ± 0.5 (cm/sec.) (10^−6) and the “Papp (A – B)” value [1, 11] was 11.0 ± 0.5 (cm/sec.) (10^−6). For the same molecule, the “Papp (B – A)” value [1, 11] was 26.9 ± 0.5 (cm/sec.) (10^−6), the “Papp (A – B)” value [1, 12] was 29.9 ± 1.5 (cm/sec.) (10^−6) and the “Papp (B – A)” value [1, 12] was 39.0 ± 0.6 (cm/sec.) (10^−6). The “Papp (A – B)” value [1, 13] was 33.5 ± 2.2 (cm/sec.) (10^−6), the “Papp (B – A)” value [1, 13] was 37.2 ± 0.4 (cm/sec.) (10^−6) and the “Papp (A – B)” value [1, 14] was 9.4 ± 0.6 (cm/sec.) (10^−6). The “Papp (B – A)” value [1, 14] was 31.2 ± 0.8 (cm/sec.) (10^−6), the “Papp (A – B)” value [1, 15] was 10.3 ± 0.5 (cm/sec.) (10^−6) and the “Papp (B – A)” value [1, 15] was 25.4 ± 2.3 (cm/sec.) (10^−6). For the same molecule, the “Papp (A – B)” value [1, 16] was 50.9 ± 1.7 (cm/sec.) (10^−6), the “Papp (B – A)” value [1, 16] was 68.9 ± 0.4 (cm/sec.) (10^−6) and the “Papp (A – B)” value [1, 17] was 52.9 ± 1.0 (cm/sec.) (10^−6). For the same molecule, the “Papp (B – A)” value [1, 17] was 63.4 ± 3.8 (cm/sec.) (10^−6), the “Papp (A – B)” value [1, 18] was 21.7 ± 2.0 (cm/sec.) (10^−6) and the “Papp (B – A)” value [1, 18] was 62.5 ± 2.0 (cm/sec.) (10^−6). For the same molecule, the “Papp (A – B)” value [1, 19] was 22.4 ± 1.8 (cm/sec.) (10^−6), the “Papp (B – A)” value [1, 19] was 61.3 ± 1.0 (cm/sec.) (10^−6) and the “Papp (A – B)” value [1, 20] was 37.3 ± 1.0 (cm/sec.) (10^−6). For the same molecule, the “Papp (B – A)” value [1, 20] was 67.7 ± 1.5 (cm/sec.) (10^−6), the “Papp (A – B)” value [1, 21] was 41.1 ± 2.9 (cm/sec.) (10^−6) and the “Papp (B – A)” value [1, 21] was 64.3 ± 3.4 (cm/sec.) (10^−6). For the same molecule, the “increase of the efflux (B–A)” value ([1]; GF120918, 1 µM) was 17% and the “increase of the efflux (B–A)” value [1, 22] was “up to 10%”.

For `COc1cccc(C2(O)CCCCC2CN(C)C)c1` (centres unmarked) [TMD, Tramadol hydrochloride], the “ionised (protonated) form” value [2] was 100%.

In the case of `OC[C@@H](O)[C@@H](O)[C@H](O)[C@H](O)CO` [[^3H]-mannitol], the transport rate [3] is reported as less than 1 % per hr.

With `COC(=O)c1ccccc1-c1c2ccc(=N)cc-2oc2cc(N)ccc12` [rhodamine 123] the Papp A→B at 3 h, 5 µM ([4]; Caco-2, pH 6.8, Papp(A–B)) was 48 ± 2 nm/s, the Papp B→A at 3 hr, 5 µM ([4]; Caco-2, pH 6.8, Papp(B–A)) was 64 ± 7 nm/s and the “decrease of secretory transport” value ([1]; in the presence of the P-gp inhibitor cyclosporine A) was 80%. It also gave a Papp A→B at 3 h, 5 µM ([5]; Papp(A–B)) of 78 ± 3 nm/s and a Papp B→A at 3 hr, 5 µM ([5]; Papp(B–A)) of 12 ± 3 nm/s.
